Source: article PMC8848307 (Journal of medicinal chemistry, 2019)

Experiments:
[1] = target: human recombinant STAT3 SH2 protein (Homo sapiens, UniProt P40763); assay: Fluorescence polarization; format: binding; details: for times less potent than SI-109 in binding to STAT3: ratio of binding affinities vs SI-109
STAT3 protein = STAT3 protein (Mus musculus, UniProt P42227); assay: Pharmacodynamics in native mouse spleen tissue; format: in vivo; details: single intravenous dose, 25 mg/kg, CD-1 mice
Sequence of STAT3 protein (P42227 whole entry): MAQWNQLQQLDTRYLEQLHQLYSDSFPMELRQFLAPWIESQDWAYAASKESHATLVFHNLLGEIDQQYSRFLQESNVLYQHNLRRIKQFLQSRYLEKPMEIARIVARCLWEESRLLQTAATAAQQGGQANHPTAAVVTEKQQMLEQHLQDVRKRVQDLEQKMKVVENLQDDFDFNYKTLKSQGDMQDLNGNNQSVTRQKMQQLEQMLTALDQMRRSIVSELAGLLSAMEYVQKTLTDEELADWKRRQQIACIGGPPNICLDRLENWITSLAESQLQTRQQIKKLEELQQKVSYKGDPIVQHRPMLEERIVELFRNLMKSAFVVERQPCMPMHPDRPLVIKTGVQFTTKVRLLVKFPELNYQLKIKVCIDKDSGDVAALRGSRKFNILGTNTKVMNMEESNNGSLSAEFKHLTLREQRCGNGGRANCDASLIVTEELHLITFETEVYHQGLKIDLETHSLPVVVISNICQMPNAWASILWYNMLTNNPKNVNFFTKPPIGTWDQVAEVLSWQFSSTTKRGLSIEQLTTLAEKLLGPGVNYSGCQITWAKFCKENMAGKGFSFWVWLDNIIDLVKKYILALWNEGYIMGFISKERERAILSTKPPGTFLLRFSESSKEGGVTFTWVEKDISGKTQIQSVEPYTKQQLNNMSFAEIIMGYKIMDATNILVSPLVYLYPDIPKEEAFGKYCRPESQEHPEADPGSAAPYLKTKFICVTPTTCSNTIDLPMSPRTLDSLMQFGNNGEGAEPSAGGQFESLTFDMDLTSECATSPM
Summary of the method: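 Female CD-1 mice received a single intravenous dose of test compound or vehicle (10% PEG400 + 90% PBS). Mice were euthanized at set time points and spleens harvested. Native spleen lysates were immunoblotted for STAT3.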

Sequence of human recombinant STAT3 SH2 protein (P40763 127-688): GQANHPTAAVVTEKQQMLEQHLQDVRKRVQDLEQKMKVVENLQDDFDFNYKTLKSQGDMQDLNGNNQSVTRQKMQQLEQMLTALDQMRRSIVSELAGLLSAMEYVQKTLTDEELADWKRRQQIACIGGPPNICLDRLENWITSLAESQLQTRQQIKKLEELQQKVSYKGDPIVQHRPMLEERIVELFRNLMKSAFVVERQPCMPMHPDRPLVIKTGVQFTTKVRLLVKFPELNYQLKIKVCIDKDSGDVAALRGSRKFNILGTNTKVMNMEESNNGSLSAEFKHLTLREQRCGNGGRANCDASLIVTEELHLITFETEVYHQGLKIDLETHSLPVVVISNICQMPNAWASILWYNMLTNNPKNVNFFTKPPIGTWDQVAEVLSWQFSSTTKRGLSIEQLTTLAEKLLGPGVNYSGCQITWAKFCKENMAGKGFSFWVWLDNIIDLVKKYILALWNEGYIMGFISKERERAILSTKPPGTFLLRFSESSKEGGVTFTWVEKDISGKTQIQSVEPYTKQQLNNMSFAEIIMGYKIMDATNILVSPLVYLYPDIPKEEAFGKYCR

With NC(=O)CC[C@H](NC(=O)[C@@H]1CC[C@@H]2CCCC[C@H](NC(=O)c3cc4cc(CP(=O)(O)O)ccc4[nH]3)C(=O)N21)C(=O)NCc1ccccc1 [Compound 3, (2-((3S,6S)-3-((S)-5-Amino-1-(benzylamino)-1,5-dioxopentan-2-ylcarbamoyl)-5-oxodecahydropyrrolo[1,2-a]azocin-6-ylcarbamoyl)-1H-indol-5-yl)methylphosphonic Acid] the “times weaker than 2 in binding to STAT3” value ([1]; ratio of Ki vs compound 2) was 30 times.

For NC(=O)CC[C@H](NC(=O)[C@@H]1CC[C@@H]2CCCC[C@H](NC(=O)c3cc4cc(C(F)(F)P(=O)(O)O)ccc4[nH]3)C(=O)N21)C(=O)NCc1ccccc1 [Compound 4, (2-((3S,6S)-3-((S)-5-Amino-1-(benzylamino)-1,5-dioxopentan-2-ylcarbamoyl)-5-oxodecahydropyrrolo[1,2-a]azocin-6-ylcarbamoyl)-1H-indol-5-yl)difluoromethylphosphonic Acid], the “times more potent than 3 in binding to STAT3” value ([1]; ratio of Ki vs compound 3) was over 100 times.

In the case of CC(=O)N1CC[C@H]2CC[C@@H](C(=O)N[C@@H](CCC(N)=O)C(=O)NC(c3ccccc3)c3ccccc3)N2C(=O)[C@@H](NC(=O)c2cc3cc(OP(=O)(O)O)ccc3[nH]2)C1 [Compound 9, 2-(((5S,8S,10aR)-3-Acetyl-8-(((S)-5-amino-1-(benzhydrylamino)-1,5-dioxopentan-2-yl)carbamoyl)-6-oxodecahydropyrrolo[1,2-a][1,5]diazocin-5-yl)carbamoyl)-1H-indol-5-yl Dihydrogen Phosphate], the “times less potent than SI-109 in binding to STAT3” value [1] is reported as 2 times.

CC(=O)N1CC[C@H]2CC[C@@H](C(=O)N[C@@H](CCC(N)=O)C(=O)NC(c3ccccc3)c3ccccc3)N2C(=O)[C@@H](NC(=O)c2cc3cc(CP(=O)(O)O)ccc3[nH]2)C1 [Compound 10, ((2-(((5S,8S,10aR)-3-Acetyl-8-(((S)-5-amino-1-(benzhydrylamino)-1,5-dioxopentan-2-yl)carbamoyl)-6-oxodecahydropyrrolo[1,2-a][1,5]diazocin-5-yl)carbamoyl)-1 H-indol-5-yl)methyl)phosphonic Acid] was tested, and the “times less potent than SI-109 in binding to STAT3” value [1] was 14 times.

With CC(=O)N1CC[C@H]2CC[C@@H](C(=O)N[C@@H](CCC(N)=O)C(=O)NC(c3ccccc3)c3ccccc3)N2C(=O)[C@@H](NC(=O)/C=C(\C)c2ccc(C(F)(F)P(=O)(O)O)cc2)C1 [Compound 11, ((4-((E)-4-(((5S,8S,10aR)-3-Acetyl-8-(((S)-5-amino-1-(benzhydrylamino)-1,5-dioxopentan-2-yl)carbamoyl)-6-oxodecahydropyrrolo[1,2-a][1,5]diazocin-5-yl)amino)-4-oxobut-2-en-2-yl)phenyl)difluoromethyl)phosphonic Acid] the “times less potent than SI-109 in binding to STAT3” value [1] was over 10 times.

With NC(=O)CC[C@H](NC(=O)[C@@H]1CC[C@@H]2CCN(C(=O)NCCCCC#Cc3cccc4c3CN(C3CCC(=O)NC3=O)C4=O)C[C@H](NC(=O)c3cc4cc(C(F)(F)P(=O)(O)O)ccc4[nH]3)C(=O)N21)C(=O)NC(c1ccccc1)c1ccccc1 (stereo partly drawn) [Compound 19, ((2-(((5S,8S,10aR)-8-(((S)-5-Amino-1-(benzhydrylamino)-1,5-dioxopentan-2-yl)carbamoyl)-3-((6-(2-(2,6-dioxopiperidin-3-yl)-1-oxoisoindolin-4-yl)hex-5-yn-1-yl)carbamoyl)-6-oxodecahydropyrrolo[1,2-a][1,5]diazocin-5-yl)carbamoyl)-1H-indol-5-yl)difluoromethyl)phosphonic Acid] the “persistence of STAT3 reduction in spleen” value (STAT3 protein) was “more than 48 h” and the “reducing STAT3 protein in native mouse spleen tissue” value (STAT3 protein) was “very effective”.
